From ChEMBL document CHEMBL1122752, “Nucleosides. 129. Synthesis of antiviral nucleosides: 5-alkenyl-1-(2-deoxy-2-fluoro-beta-D-arabinofuranosyl)uracils” (J Med Chem, 1984)

Legend:
[1] = Cytotoxicity expressed as ID50 which is the concentration required for 50% growth inhibition of normal human lymphocytes.; details: read-out: ID50 (the source's name)
Method in brief: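 Normal human lymphoblasts stimulated with PHA; drug concentration causing 50% inhibition of replication (ID50) determined; values are means of three separate experiments run in parallel.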

Vero [2] = experiment: In vitro antiviral activity was determined by plaque-reduction assay in HSV-1(strain 2931) infected Vero cell monolayers; assay type: functional; details: Chlorocebus sabaeus, read-out: ED50 (the source's name)
Method in brief: (§1)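 Vero cell monolayers infected with about 20–30 pfu per well (HSV-1 strain 2931 or HSV-2 strain G), 2 h incubation, then overlaid with maintenance medium containing various drug concentrations. Plaques counted after 2 days of development. ED50 (50% plaque reduction) calculated by linear regression. Values are the mean of three separate experiments run in parallel.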

Vero [3] = experiment: In vitro antiviral activity was determined by plaque-reduction assay in HSV-2 (strain G) infected Vero cell monolayers; assay type: functional; details: Chlorocebus sabaeus, read-out: ED50 (the source's name); method in brief: as §1

Compound	GI50 [1] [nM]	EC50 (Vero [2]) [nM]	EC50 (Vero [3]) [nM]
Nc1nc(=O)n([C@@H]2O[C@H](CO)[C@@H](O)[C@H]2F)cc1I	8600	24	14
O=c1[nH]c(=O)n([C@H]2C[C@H](O)[C@@H](CO)O2)cc1/C=C/Br [BRIVUDINE]	–	70	13000
O=c1[nH]c(=O)n([C@H]2O[C@@H](CO)[C@H](O)[C@@H]2F)cc1/C=C/Br	> 100000	400	13900
CCc1cn([C@H]2O[C@@H](CO)[C@H](O)[C@@H]2F)c(=O)[nH]c1=O	> 100000	240	650
O=c1[nH]c(=O)n([C@@H]2O[C@H](CO)[C@@H](O)[C@@H]2F)cc1/C=C/I	> 100000	1100	17300
O=c1[nH]c(=O)n([C@@H]2O[C@H](CO)[C@@H](O)[C@@H]2F)cc1/C=C/Cl	> 100000	540	6900
C=Cc1cn([C@@H]2O[C@H](CO)[C@@H](O)[C@H]2F)c(=O)[nH]c1=O	> 100000	160	690
